Paper PMC9669183 (British journal of pharmacology, 2022)

What was measured:
α1β2γ2L GABAAR [1] = target: T1, α1β2γ2L GABAAR (Rattus norvegicus, UniProt P18508+P62813+P63138, INS375LLRMFSFK); assay: Drug combination; assay type: cell-based
α1β3γ2L GABAAR [2] = target: T2, α1β3γ2L GABAAR (Homo sapiens, UniProt P14867+P18507+P28472); assay type: binding
α4β2δ GABAA receptor = α4β2δ GABAA receptor (Homo sapiens, UniProt O14764+P47870+P48169); assay: Effect on α4β2δ receptor during long drug applications, oocytes; assay type: cell-based
Sequence of α4β2δ GABAA receptor (P48169 36-554): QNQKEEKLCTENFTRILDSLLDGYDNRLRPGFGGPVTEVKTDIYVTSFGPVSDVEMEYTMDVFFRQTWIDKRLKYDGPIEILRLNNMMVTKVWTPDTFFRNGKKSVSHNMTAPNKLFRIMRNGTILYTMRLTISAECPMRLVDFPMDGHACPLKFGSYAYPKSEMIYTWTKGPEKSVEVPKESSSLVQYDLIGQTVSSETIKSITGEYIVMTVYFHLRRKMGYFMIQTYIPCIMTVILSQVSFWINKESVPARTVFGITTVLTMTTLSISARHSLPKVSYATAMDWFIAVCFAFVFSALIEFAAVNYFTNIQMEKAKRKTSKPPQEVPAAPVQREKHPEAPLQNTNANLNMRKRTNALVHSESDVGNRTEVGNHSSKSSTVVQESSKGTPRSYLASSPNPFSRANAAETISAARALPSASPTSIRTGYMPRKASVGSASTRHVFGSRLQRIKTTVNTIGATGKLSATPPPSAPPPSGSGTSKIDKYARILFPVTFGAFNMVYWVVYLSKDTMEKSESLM
Sequence of α4β2δ GABAA receptor (P47870 25-512 limits assumed): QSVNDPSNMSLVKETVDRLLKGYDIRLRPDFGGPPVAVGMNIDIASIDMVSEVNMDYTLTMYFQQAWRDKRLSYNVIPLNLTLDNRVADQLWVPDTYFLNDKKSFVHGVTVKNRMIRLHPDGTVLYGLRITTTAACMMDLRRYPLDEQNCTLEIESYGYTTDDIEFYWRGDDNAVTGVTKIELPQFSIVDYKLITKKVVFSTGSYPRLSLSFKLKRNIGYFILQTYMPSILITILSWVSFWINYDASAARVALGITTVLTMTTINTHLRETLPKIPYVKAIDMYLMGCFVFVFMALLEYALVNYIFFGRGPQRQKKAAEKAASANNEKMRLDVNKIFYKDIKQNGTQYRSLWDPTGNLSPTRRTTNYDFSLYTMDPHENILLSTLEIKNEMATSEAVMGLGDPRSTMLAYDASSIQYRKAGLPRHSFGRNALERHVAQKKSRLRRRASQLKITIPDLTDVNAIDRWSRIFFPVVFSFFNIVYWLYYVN
Sequence of α4β2δ GABAA receptor (O14764 25-452): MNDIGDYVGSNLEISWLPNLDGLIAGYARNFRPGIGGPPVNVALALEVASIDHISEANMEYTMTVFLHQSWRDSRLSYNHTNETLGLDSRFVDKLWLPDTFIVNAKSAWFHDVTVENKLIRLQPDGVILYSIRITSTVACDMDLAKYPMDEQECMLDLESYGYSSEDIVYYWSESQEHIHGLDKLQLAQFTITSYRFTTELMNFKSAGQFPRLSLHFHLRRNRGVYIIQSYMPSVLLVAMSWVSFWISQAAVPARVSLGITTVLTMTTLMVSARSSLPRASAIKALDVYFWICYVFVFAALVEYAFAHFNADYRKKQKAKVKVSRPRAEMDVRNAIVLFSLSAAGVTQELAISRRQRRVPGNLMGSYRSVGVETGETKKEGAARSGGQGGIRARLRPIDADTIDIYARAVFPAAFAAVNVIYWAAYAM
In short: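 Human α4β2δ GABAA receptors were expressed in Xenopus laevis oocytes by injecting 3.5-6 ng total cRNA per oocyte. Oocytes were held 1-2 days in ND96 (pH 7.4) with Na pyruvate and antibiotics. Currents were recorded by two-electrode voltage clamp.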

α1β2γ2L GABAAR [3] = target: T1, α1β2γ2L GABAAR; assay: Potentiation of receptors activated by allosteric agonists; assay type: cell-based; settings: 50 μM α7-PAM
α3β4 nicotinic receptor = settings: at high μM concentrations; ref Arias et al., 2011; Timmermann et al., 2007; cited from earlier work
α1(L232C)β2γ2L GABAAR = α1(L232C)β2γ2L GABAAR (Rattus norvegicus, UniProt P18508+P62813+P63138, INS375LLRMFSFK/L258C); assay: Potentiation of low GABA response, mutant receptor in oocytes; assay type: cell-based; settings: 50 μM; low GABA PA<0.10; mean±SEM
α1β2(M286W)γ2L GABAAR = α1β2(M286W)γ2L GABAAR (Rattus norvegicus, UniProt P18508+P62813+P63138, INS375LLRMFSFK/M310W); assay: as above; assay type: cell-based; settings: 50 μM; low GABA PA<0.10; mean±SEM
α1β2γ2L GABAAR [4] = target: T1, α1β2γ2L GABAAR; assay type: cell-based
α1β3(M227C)γ2L GABAAR = α1β3(M227C)γ2L GABAAR (Homo sapiens, UniProt P14867+P18507+P28472, M252C); assay: Potentiation of low GABA response, mutant receptor in oocytes; assay type: cell-based; settings: 50 μM; low GABA PA<0.10; mean±SEM
[5] = tested on: binary αβ GABAA receptors (α1β2, α1β3); assay: Potentiation of binary αβ receptors compared with ternary αβγ, oocytes; assay type: cell-based
α1β3γ2L GABAAR [6] = target: T2, α1β3γ2L GABAAR; assay: Potentiation of low GABA response, oocytes; assay type: cell-based; settings: 50 μM; low GABA PA<0.10; mean±SEM
α1β2(N265M)γ2L GABAAR = α1β2(N265M)γ2L GABAAR (Rattus norvegicus, UniProt P18508+P62813+P63138, INS375LLRMFSFK/N289M); assay: Potentiation of low GABA response, mutant receptor in oocytes; assay type: cell-based; settings: 50 μM; low GABA PA<0.10; mean±SEM
α1β3(L231C)γ2L GABAAR = α1β3(L231C)γ2L GABAAR (Homo sapiens, UniProt P14867+P18507+P28472, L256C); assay: as above; assay type: cell-based; settings: 50 μM; low GABA PA<0.10; mean±SEM
α1β2γ2L(S280C) GABAAR = α1β2γ2L(S280C) GABAAR (Rattus norvegicus, UniProt P18508+P62813+P63138, INS375LLRMFSFK/S318C); assay: as above; assay type: cell-based; settings: 50 μM; low GABA PA<0.10; mean±SEM
α4β2 nicotinic receptor = settings: at high μM concentrations; ref Arias et al., 2011; Timmermann et al., 2007; cited from earlier work
α1(A291W)β2γ2L GABAAR = α1(A291W)β2γ2L GABAAR (Rattus norvegicus, UniProt P18508+P62813+P63138, A317W/INS375LLRMFSFK); assay: Potentiation of low GABA response, mutant receptor in oocytes; assay type: cell-based; settings: 50 μM; low GABA PA<0.10; mean±SEM
α1β2γ2L GABAAR [7] = target: T1, α1β2γ2L GABAAR; assay: Direct activation, two-electrode voltage clamp in Xenopus oocytes; assay type: cell-based; settings: 50 μM α7-PAM; n=5 oocytes/drug; mean±SEM
α1β2γ2L GABAAR [8] = target: T1, α1β2γ2L GABAAR; assay: Modulation of steady-state response to saturating GABA, Xenopus oocytes; assay type: cell-based; settings: 50 μM α7-PAM; 1 mM GABA
α1β2γ2L(I242C) GABAAR = α1β2γ2L(I242C) GABAAR (Rattus norvegicus, UniProt P18508+P62813+P63138, I280C/INS375LLRMFSFK); assay: Potentiation of low GABA response, mutant receptor in oocytes; assay type: cell-based; settings: 50 μM; low GABA PA<0.10; mean±SEM
α1β2γ2L(L246C) GABAAR = α1β2γ2L(L246C) GABAAR (Rattus norvegicus, UniProt P18508+P62813+P63138, INS375LLRMFSFK/L284C); assay: as above; assay type: cell-based; settings: 50 μM; low GABA PA<0.10; mean±SEM
α1(Q241L)β2γ2L GABAAR = α1(Q241L)β2γ2L GABAAR (Rattus norvegicus, UniProt P18508+P62813+P63138, INS375LLRMFSFK/Q268L); assay: as above; assay type: cell-based; settings: 50 μM; low GABA PA<0.10; mean±SEM
α1(M236C)β2γ2L GABAAR = α1(M236C)β2γ2L GABAAR (Rattus norvegicus, UniProt P18508+P62813+P63138, INS375LLRMFSFK/M262C); assay: as above; assay type: cell-based; settings: 50 μM; low GABA PA<0.10; mean±SEM
[9] = 0.5 μM GABA+20 μM NS-1738+25 μM PAM-2

SMILES: Cc1ccc(NC(=O)/C=C/c2ccco2)cc1 [PAM-2, (E)-3-(furan-2-yl)-N-(p-tolyl)-acrylamide]
- calculated PA for GABA+NS-1738+PAM-2, distinct site model (α1β2γ2L GABAAR [1]; [9]): 0.267±0.065
- calculated PA for GABA+NS-1738+PAM-2, same site model (α1β2γ2L GABAAR [1]; [9]): 0.146±0.043
- observed PA of response to GABA+NS-1738+PAM-2 (α1β2γ2L GABAAR [1]; [9]): 0.158±0.044
- observed PA in the presence of R(+)-etomidate+α7-PAM (α1β2γ2L GABAAR [1]; 50 μM α7-PAM, R(+)-etomidate): 0.050±0.013
- predicted PA for R(+)-etomidate+α7-PAM, distinct site model (α1β2γ2L GABAAR [1]; 50 μM α7-PAM, R(+)-etomidate): 0.097±0.030
- predicted PA for R(+)-etomidate+α7-PAM, same site model (α1β2γ2L GABAAR [1]; 50 μM α7-PAM, R(+)-etomidate): 0.008±0.002
- decrease in GABA Ki between 0 (control) and 100 μM α7-PAM (α1β3γ2L GABAAR [2]; 100 μM α7-PAM): 3.8 fold
- direct effect on fluorescence from α1β3γ2L-bound Gzn-OG (orthosteric site) (α1β3γ2L GABAAR [2]; 3-100 μM α7-PAM, no GABA): do not modify fluorescence
- effect on the α4β2δ receptor (α4β2δ GABAA receptor): inhibited
- potentiation of currents elicited by propofol (% of control) (α1β2γ2L GABAAR [3]; 10 μM propofol): 123±9 % of control
- potentiation of the response to phenobarbital (% of control) (α1β2γ2L GABAAR [3]; 1 mM phenobarbital, n=5): 103±6 % of control
- potentiation of the peak response to R(+)-etomidate (% of control) (α1β2γ2L GABAAR [3]; 2-4 μM R(+)-etomidate): 140±17 % of control
- effect on the heteromeric α3β4 nicotinic receptor (α3β4 nicotinic receptor): inhibit
- Potentiation (% of control), α1(L232C)β2γ2L (α1(L232C)β2γ2L GABAAR): 197 ± 8% % of control
- Potentiation (% of control), α1β2(M286W)γ2L (α1β2(M286W)γ2L GABAAR): 181 ± 12% % of control
- EC50 (α1β2γ2L GABAAR [4]): 26 ± 8 µM
- Kd (α1β2γ2L GABAAR [4]): 24.8 ± 10.5 µM
- potentiation of the response to low GABA (% of control) (α1β2γ2L GABAAR [4]; 50 μM α7-PAM, 2-5 μM GABA (PA<0.10), 100% = no effect, mean±SEM): 300 ± 43 % of control
- free energy change (ΔG) towards stabilizing the active state (α1β2γ2L GABAAR [4]; co-agonist concerted transition model): -0.76 kcal/mol
- Potentiation (% of control), α1β3(M227C)γ2L (α1β3(M227C)γ2L GABAAR): 163 ± 12% of control
- magnitude of potentiation in binary αβ vs ternary αβγ receptors [5]: similar
- Potentiation (% of control), α1β3γ2L (α1β3γ2L GABAAR [6]): 176 ± 12% % of control
- Potentiation (% of control), α1β2(N265M)γ2L (α1β2(N265M)γ2L GABAAR): 124 ± 6% % of control
- Potentiation (% of control), α1β3(L231C)γ2L (α1β3(L231C)γ2L GABAAR): 153 ± 11% of control
- Potentiation (% of control), α1β2γ2L(S280C) (α1β2γ2L(S280C) GABAAR): 233 ± 16% of control
- effect on the heteromeric α4β2 nicotinic receptor (α4β2 nicotinic receptor): inhibit
- Potentiation (% of control), α1(A291W)β2γ2L (α1(A291W)β2γ2L GABAAR): 130 ± 7% % of control
- direct activation: response as % of the peak response to 1 mM GABA+50 μM propofol (α1β2γ2L GABAAR [7]): 0.70±0.19%
- steady-state response to saturating GABA in presence of α7-PAM (% of control) (α1β2γ2L GABAAR [8]): 70±4 % of control
- Potentiation (% of control), α1β2γ2L(I242C) (α1β2γ2L(I242C) GABAAR): 189 ± 11% % of control
- Potentiation (% of control), α1β2γ2L(L246C) (α1β2γ2L(L246C) GABAAR): 147 ± 7% % of control
- Potentiation (% of control), α1(Q241L)β2γ2L (α1(Q241L)β2γ2L GABAAR): 382 ± 29% of control
- Potentiation (% of control), α1(M236C)β2γ2L (α1(M236C)β2γ2L GABAAR): 176 ± 11% % of control
